# Test results published in ChEMBL document CHEMBL6120954, “Development of Fragment-Based Inhibitors of the Bacterial Deacetylase LpxC with Low Nanomolar Activity” (J Med Chem, 2024).
# What was measured:
# [1] = target: Elastase (Pseudomonas aeruginosa (strain ATCC 15692 / PAO1 / 1C / PRS 101 / LMG12228)) (UniProt P14756); assay: Inhibition of Pseudomonas aeruginosa PA14 LasB at 20 uM by FRET assay relative to control
# [2] = target: Elastase (Pseudomonas aeruginosa (strain ATCC 15692 / PAO1 / 1C / PRS 101 / LMG12228), UniProt P14756); assay: Inhibition of Pseudomonas aeruginosa PA14 LasB by FRET assay
# Elastase, sequence (P14756 whole entry): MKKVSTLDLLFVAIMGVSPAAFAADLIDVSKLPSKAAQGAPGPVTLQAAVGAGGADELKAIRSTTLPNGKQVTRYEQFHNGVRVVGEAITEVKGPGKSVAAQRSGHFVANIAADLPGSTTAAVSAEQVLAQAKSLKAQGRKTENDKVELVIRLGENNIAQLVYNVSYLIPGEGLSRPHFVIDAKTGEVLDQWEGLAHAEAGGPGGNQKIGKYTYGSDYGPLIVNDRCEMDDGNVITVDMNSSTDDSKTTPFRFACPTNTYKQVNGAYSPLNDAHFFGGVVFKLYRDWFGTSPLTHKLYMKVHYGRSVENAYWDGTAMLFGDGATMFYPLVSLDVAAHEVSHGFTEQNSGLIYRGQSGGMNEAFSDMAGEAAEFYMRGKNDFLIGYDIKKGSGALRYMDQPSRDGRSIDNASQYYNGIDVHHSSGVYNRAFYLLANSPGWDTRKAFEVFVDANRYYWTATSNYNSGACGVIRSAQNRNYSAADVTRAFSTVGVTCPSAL
# [3] = system: Escherichia coli; assay: Antibacterial activity against Escherichia coli BL21(DE3) assessed as inhibition of visible bacterial growth incubated for 20 hrs by microdilution method; type: functional
# How it was run: (§1)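 Broth microdilution in LB. Overnight cultures (37 °C, 200 rpm) were diluted 1:1000 and mixed with 2-fold compound dilutions in DMSO, giving 5 × 10⁵ cfu mL⁻¹, 5% DMSO and final compound concentrations of 64–0.016 μg mL⁻¹. Plates were incubated 20 h at 37 °C. MIC was the lowest concentration preventing visible growth, from at least three runs on separate days.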
# [4] = system: Escherichia coli; assay: Antibacterial activity against Escherichia coli D22 assessed as diameter of inhibition zone incubated for 20 hrs by disc diffusion assay; type: functional
# How it was run: (§2)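 E. coli BL21(DE3) and the defective strain D22 were grown overnight in LB at 37 °C and 200 rpm, and 150 μL was spread on LB agar. Each compound (0.15 μmol in 10 or 15 μL DMSO) was spotted on 6 mm filter paper discs, with DMSO as negative and CHIR-090 as positive control. Plates were incubated overnight at 37 °C and the growth-inhibition zone diameter was measured.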
# [5] = system: Escherichia coli; assay: Antibacterial activity against Escherichia coli BL21(DE3) assessed as Diameter of inhibition zone incubated for 20 hrs by disc diffusion assay; type: functional; how it was run: as §2
# [6] = system: Escherichia coli; assay: Antibacterial activity against Escherichia coli D22 assessed as inhibition of visible bacterial growth incubated for 20 hrs by microdilution method; type: functional; how it was run: as §1
# [7] = Inhibition of Escherichia coli LpxC C63A mutant assessed as inhibition constant incubated for 30 mins by microplate reader analysis
# How it was run: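 Purified E. coli LpxC C63A (15 nM final), expressed in E. coli BL21(DE3), with 25 μM UDP-3-O-[(R)-3-hydroxymyristoyl]-N-acetylglucosamine. Buffer was 40 mM MES pH 6.0, 80 μM DTT, 0.02% Brij 35 and 2% DMSO, with inhibitor at 20 nM–20 μM, for 30 min at 37 °C. The reaction was stopped with NaOH, neutralised with acetic acid, and product was derivatised with o-phthaldialdehyde/2-mercaptoethanol (ex 340, em 460 nm). Runs were done at least three times.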
# [8] = Plasma protein binding in human; type: ADME, cell-free
# [9] = Metabolic stability in CD-1 mouse microsome; type: ADME; conditions: microsomes
# [10] = organism: Homo sapiens; assay: Inhibition of TACE (unknown origin) at 100 uM relative to control
# [11] = target: T1, UDP-3-O-acyl-N-acetylglucosamine deacetylase (Pseudomonas aeruginosa, UniProt B5ATN6); assay: Inhibition of Pseudomonas aeruginosa LpxC
# T1 sequence (B5ATN6 whole entry): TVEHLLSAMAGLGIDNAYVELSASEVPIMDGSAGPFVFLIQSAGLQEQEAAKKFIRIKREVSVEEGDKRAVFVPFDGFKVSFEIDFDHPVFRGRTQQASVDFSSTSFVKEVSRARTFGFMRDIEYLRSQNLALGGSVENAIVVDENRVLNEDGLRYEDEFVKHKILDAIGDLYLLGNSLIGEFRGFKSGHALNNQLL
# How it was run: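 Buffer was 50 mM potassium phosphate pH 7.5, 80 μM DTT, 0.02% Brij 35 and 2% DMSO, with inhibitor at 5 nM–5 μM, for 30 min at 37 °C. The reaction was stopped with HCl. Substrate and product were quantified by LC–MS/MS MRM peak areas relative to the uninhibited reaction, in at least two runs.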
# [12] = Metabolic stability in CD-1 mouse liver S9 fraction assessed as half life in presence of NADPH by HPLC-MS/MS analysis; type: ADME, subcellular
# How it was run: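 Compound at 1 μM was incubated at 37 °C for 120 min with pooled mouse liver S9 (1 mg/mL), 2 mM NADPH, 1 mM UDPGA, 10 mM MgCl₂, 5 mM GSH and 0.1 mM PAPS. Aliquots taken at set times were quenched with 2 volumes of cold acetonitrile containing diphenhydramine internal standard and centrifuged. Remaining compound was quantified by HPLC–MS/MS to derive half-life, with testosterone, verapamil and ketoconazole as activity controls.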
# Elastase (Pseudomonas aeruginosa (strain ATCC 15692 / PAO1 / 1C / PRS 101 / LMG12228)), sequence (P14756 198-498 limits assumed): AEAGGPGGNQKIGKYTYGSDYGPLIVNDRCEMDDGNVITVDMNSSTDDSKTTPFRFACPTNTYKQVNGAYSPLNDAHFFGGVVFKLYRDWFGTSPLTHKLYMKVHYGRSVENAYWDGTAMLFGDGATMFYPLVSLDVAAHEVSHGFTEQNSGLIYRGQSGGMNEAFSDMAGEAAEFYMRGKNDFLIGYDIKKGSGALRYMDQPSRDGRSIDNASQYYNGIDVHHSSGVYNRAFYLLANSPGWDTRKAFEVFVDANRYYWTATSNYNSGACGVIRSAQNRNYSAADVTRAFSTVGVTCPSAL
inhibition [1] [%],Compound,diameter of the inhibition zone (DIZ) [5],Ki [7] [nM],further results
,O=C(NO)[C@@H](CO)OCc1ccc(C#Cc2ccc(CN3CCOCC3)cc2)cc1,12.3 mm,240,MIC [3]: 64 µg/mL; diameter of the inhibition zone (DIZ) [4]: 22 mm; MIC [6]: 2 µg/mL
,O=C(NO)[C@@H](COCc1ccccc1)OCc1ccc(C#Cc2ccc(CN3CCOCC3)cc2)cc1,<=6 mm,,
,O=C(NC[C@H](OCc1ccc(C#Cc2ccc(CN3CCOCC3)cc2)cc1)C(=O)NO)c1c[nH]c2ccccc12,,10.7,fraction unbound [8]: < 0.03; Stability [9]: Stable; inhibition [10]: < 10%
,O=C(NC[C@@H](OCc1ccc(C#Cc2ccc(CN3CCOCC3)cc2)cc1)C(=O)NO)c1ccc2[nH]ccc2c1,,1150,
< 10,O=C(NC[C@H](OCc1ccc(C#Cc2ccc(CN3CCOCC3)cc2)cc1)C(=O)NO)c1cc(-c2ccccc2)[nH]n1,,85.2,
,O=C(NC[C@@H](OCc1ccc(C#Cc2ccc(CN3CCOCC3)cc2)cc1)C(=O)NO)c1ccc2ccccc2n1,<=6 mm,> 2540,
,O=C(NC[C@@H](OCc1ccc(C#Cc2ccc(CN3CCOCC3)cc2)cc1)C(=O)NO)c1c[nH]c2ccccc12,,1580,
,O=C(NO)[C@@H](CN(Cc1ccccc1)Cc1ccccc1)OCc1ccc(C#Cc2ccc(CN3CCOCC3)cc2)cc1,<=6 mm,> 2540,MIC [3]: > 64 µg/mL; diameter of the inhibition zone (DIZ) [4]: <=6 mm
,O=C(NC[C@@H](OCc1ccc(C#Cc2ccc(CN3CCOCC3)cc2)cc1)C(=O)NO)c1cnc2ccccc2c1,,> 2540,
,O=C(NC[C@@H](OCc1ccc(C#Cc2ccc(CN3CCOCC3)cc2)cc1)C(=O)NO)c1ccc(-c2ccccc2)cc1,,> 2540,
,O=C(NO)[C@H](COCc1ccccc1)OCc1ccc(C#Cc2ccc(CN3CCOCC3)cc2)cc1,<=6 mm,,
< 10,O=C(NO)[C@H](CN(Cc1ccccc1)Cc1ccccc1)OCc1ccc(C#Cc2ccc(CN3CCOCC3)cc2)cc1,<=6 mm,> 2540,MIC [3]: 8 µg/mL
,O=C(NC[C@@H](OCc1ccc(C#Cc2ccc(CN3CCOCC3)cc2)cc1)C(=O)NO)c1cc(-c2ccccc2)[nH]n1,<=6 mm,> 2540,
,CCc1ccc(-c2ccc(C(=O)N[C@H](C(=O)NO)[C@@H](C)NCc3ccccn3)cc2)cc1,,,IC50 [11]: 94.8 nM
,O=C(NC[C@H](OCc1ccc(C#Cc2ccc(CN3CCOCC3)cc2)cc1)C(=O)NO)c1ccc2ccccc2n1,,377,
< 10,O=C(NC[C@H](OCc1ccc(C#Cc2ccc(CN3CCOCC3)cc2)cc1)C(=O)NO)c1ccc(-c2ccccc2)cc1,,> 2540,
,O=C(NC[C@@H](OCc1ccc(C#Cc2ccc(CN3CCOCC3)cc2)cc1)C(=O)NO)c1cccc(-c2ccccc2)c1,,> 2540,

inhibition [1] [%],Compound,diameter of the inhibition zone (DIZ) [5],Ki [7] [nM],further results
,O=C(NC[C@@H](OCc1ccc(C#Cc2ccc(CN3CCOCC3)cc2)cc1)C(=O)NO)c1cc2ccccc2[nH]1,,> 2540,
,O=C(NC[C@H](OCc1ccc(C#Cc2ccc(CN3CCOCC3)cc2)cc1)C(=O)NO)c1ccccc1,,,MIC [3]: > 16 µg/mL
< 10,O=C(NO)[C@H](OCc1ccc(C#Cc2ccc(CN3CCOCC3)cc2)cc1)[C@H](O)COCc1ccccc1,,,
< 10,O=C(NC[C@H](OCc1ccc(C#Cc2ccc(CN3CCOCC3)cc2)cc1)C(=O)NO)c1cnc2ccccc2c1,,117,
,O=C(NO)[C@H](CO)OCc1ccc(C#Cc2ccc(CN3CCOCC3)cc2)cc1,15.7 mm,410,MIC [3]: 32 µg/mL; diameter of the inhibition zone (DIZ) [4]: 25.8 mm; MIC [6]: 1 µg/mL
,O=C(NC[C@@H](OCc1ccc(C#Cc2ccc(CN3CCOCC3)cc2)cc1)C(=O)NO)c1ccc(Oc2ccccc2)cc1,,> 2540,
< 10,Cc1noc(C)c1COC[C@H](O)[C@H](OCc1ccc(C#Cc2ccc(CN3CCOCC3)cc2)cc1)C(=O)NO,,,
,O=C(NC[C@@H](OCc1ccc(C#Cc2ccc(CN3CCOCC3)cc2)cc1)C(=O)NO)c1ccccc1,,,MIC [3]: > 16 µg/mL
,Cc1noc(C)c1C(=O)NC[C@H](OCc1ccc(C#Cc2ccc(CN3CCOCC3)cc2)cc1)C(=O)NO,,127,
< 10,O=C(NC[C@H](OCc1ccc(C#Cc2ccc(CN3CCOCC3)cc2)cc1)C(=O)NO)c1cccc(-c2ccccc2)c1,,41.5,
< 10,O=C(NC[C@H](OCc1ccc(C#Cc2ccc(CN3CCOCC3)cc2)cc1)C(=O)NO)c1cc2ccccc2[nH]1,,87,
< 10,O=C(NC[C@H](OCc1ccc(C#Cc2ccc(CN3CCOCC3)cc2)cc1)C(=O)NO)c1ccc(Oc2ccccc2)cc1,,323,
< 10,O=C(NC[C@H](OCc1ccc(C#Cc2ccc(CN3CCOCC3)cc2)cc1)C(=O)NO)c1ccc2[nH]ccc2c1,,9.46,Stability [9]: Stable
< 10,Cc1noc(C)c1C(=O)NC[C@@H](OCc1ccc(C#Cc2ccc(CN3CCOCC3)cc2)cc1)C(=O)NO,,> 2540,
,O=C(NC[C@H](OCc1ccc(C#Cc2ccc(CN3CCOCC3)cc2)cc1)C(=O)NO)c1cc[nH]n1,,,t1/2 [12]: 1.07 h; Stability [9]: Stable
,O=C(COCc1ccc(C#Cc2ccc(CN3CCOCC3)cc2)cc1)NO,16.5 mm,1500,MIC [3]: 64 µg/mL; diameter of the inhibition zone (DIZ) [4]: 20.3 mm; MIC [6]: 1 µg/mL

Compound,inhibition [1] [%],diameter of the inhibition zone (DIZ) [5],Ki [7] [nM],further results
O=C(NO)[C@@H](OCc1ccc(C#Cc2ccc(CN3CCOCC3)cc2)cc1)[C@H](O)COCc1ccccc1,64.9,,,IC50 [2]: 14800 nM
O=C(NO)[C@H](OCc1ccc(C#Cc2ccc(CN3CCOCC3)cc2)cc1)[C@@H](O)COCc1ccccc1,< 10,8.5 mm,870,MIC [3]: > 64 µg/mL; diameter of the inhibition zone (DIZ) [4]: 13.3 mm; MIC [6]: 4 µg/mL
O=C(NO)[C@@H](OCc1ccc(C#Cc2ccc(CN3CCOCC3)cc2)cc1)[C@@H](O)COCc1ccccc1,61,11.2 mm,280,MIC [3]: 4 µg/mL; diameter of the inhibition zone (DIZ) [4]: 19.5 mm; MIC [6]: 0.13 µg/mL; IC50 [2]: 17700 nM
